Assay results reported in ChEMBL document CHEMBL1156926, “CoMFA analysis of tgDHFR and rlDHFR based on antifolates with 6-5 fused ring system using the all-orientation search (AOS) routine and a modified cross-validated r(2)-guided region selection (q(2)-GRS) routine and its initial application” (Bioorg Med Chem, 2010).
The source made the active and inactive calls. The rule behind the calls is not given here.

What was measured:
[1] = biological target: T1, Bifunctional dihydrofolate reductase-thymidylate synthase (Toxoplasma gondii, UniProt Q07422); experiment: Inhibition of Toxoplasma gondii DHFR using dihydrofolic acid substrate and NADPH cofactor by spectrophotometric assay
T1 sequence (Q07422 whole entry): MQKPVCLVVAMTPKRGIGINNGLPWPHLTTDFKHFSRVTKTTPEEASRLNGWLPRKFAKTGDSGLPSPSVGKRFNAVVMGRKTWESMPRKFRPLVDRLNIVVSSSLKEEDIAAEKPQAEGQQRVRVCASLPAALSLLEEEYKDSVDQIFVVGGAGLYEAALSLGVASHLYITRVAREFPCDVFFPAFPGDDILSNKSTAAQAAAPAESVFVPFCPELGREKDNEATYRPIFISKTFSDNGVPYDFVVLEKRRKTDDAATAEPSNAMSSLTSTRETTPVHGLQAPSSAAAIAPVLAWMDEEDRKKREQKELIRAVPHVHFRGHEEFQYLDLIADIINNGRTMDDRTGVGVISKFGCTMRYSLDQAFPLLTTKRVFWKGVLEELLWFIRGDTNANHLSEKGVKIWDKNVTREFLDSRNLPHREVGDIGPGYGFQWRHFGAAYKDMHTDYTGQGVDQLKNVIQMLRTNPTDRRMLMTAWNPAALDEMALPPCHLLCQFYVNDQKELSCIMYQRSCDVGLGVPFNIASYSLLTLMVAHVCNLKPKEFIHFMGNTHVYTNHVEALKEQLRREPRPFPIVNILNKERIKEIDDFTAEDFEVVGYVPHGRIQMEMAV

Dihydrofolate reductase [2] = biological target: T2, Dihydrofolate reductase (Rattus norvegicus, UniProt Q920D2); experiment: Inhibition of rat liver DHFR using dihydrofolic acid substrate and NADPH cofactor by spectrophotometric assay
T2 sequence (Q920D2 whole entry): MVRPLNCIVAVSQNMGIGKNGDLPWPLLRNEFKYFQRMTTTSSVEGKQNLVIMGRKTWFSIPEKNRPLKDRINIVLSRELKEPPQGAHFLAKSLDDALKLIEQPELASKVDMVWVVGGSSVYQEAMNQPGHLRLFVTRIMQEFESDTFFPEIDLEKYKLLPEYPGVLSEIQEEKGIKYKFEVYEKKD

Dihydrofolate reductase [3] = biological target: T2, Dihydrofolate reductase; experiment: Inhibition of rat liver DHFR by spectrophotometric assay
[4] = biological target: T1, Bifunctional dihydrofolate reductase-thymidylate synthase; experiment: Inhibition of Toxoplasma gondii DHFR by spectrophotometric assay
Toxoplasma gondii [5] = experiment: Antimicrobial activity against Toxoplasma gondii RH infected in BALB/c mouse assessed as mouse survival at 50 mg/kg, ip after 5 days; assay type: functional; settings: route intraperitoneal
Toxoplasma gondii [6] = experiment: Antimicrobial activity against Toxoplasma gondii RH infected in BALB/c mouse assessed as reduction of parasite level at 50 mg/kg, ip relative to untreated control; assay type: functional; settings: route intraperitoneal
Method in brief: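 Female BALB/c mice (18-20 g) inoculated i.p. with 5 × 10³ cultured RH trophozoites. Treatment began 4 h after inoculation: 50 mg/kg/day i.p. (amount injected). Where folic acid was used, it was given in drinking water at 10 microgram/ml. Survival was recorded to day 5 and mice were harvested on day 6. Parasites in peritoneal exudate were counted per 1000x field (10 microliters spread over 1 cm²).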

[7] = biological target: T3, Dihydrofolate reductase (Rattus norvegicus) (UniProt Q920D2); settings: 24.6 uM
T3 sequence (whole entry): T2 sequence (Q920D2 whole entry)

Toxoplasma gondii [8] = settings: RH, 50 mg/kg
Toxoplasma gondii [9] = settings: RH, 50 mg/kg; remark: listed apart in the source

SMILES | IC50 (Dihydrofolate reductase [3]) | IC50 [4] | other results
Cc1c(Sc2cc(Cl)c(Cl)cc2Cl)[nH]c2nc(N)nc(N)c12 | – | – | IC50 [1]: 0.212 µM; IC50 (Dihydrofolate reductase [2]): 3 µM
Nc1nc(N)c2c(CNc3cccc4c3CCCC4)c[nH]c2n1 | 59.3 µM | – | –
Cc1[nH]c2nc(N)nc(N)c2c1Sc1ccc(Cl)cc1 | 37.4 µM | – | –
CCn1c2ccccc2c2cc(N(C)Cc3coc4nc(N)nc(N)c34)ccc21 | 24.7 µM | 22.6 µM | –
Cc1cccc(C)c1Sc1[nH]c2nc(N)nc(N)c2c1C [listing 1 of 2 here] | – | – | survival at 50 mg/kg (Toxoplasma gondii [5]; Toxoplasma gondii, RH, ip, 120 h): 100%; IC50 (Dihydrofolate reductase [2]): 0.388 µM; fold change (FC) (Toxoplasma gondii [6]): >2
Nc1nc(N)c2c(CCCc3ccccc3)c[nH]c2n1 | 8.6 µM | 2.7 µM | –
Nc1nc(N)c2c(CSc3ccc(-c4ccccc4)cc3)coc2n1 | 351 µM | 79 µM | –
Cc1[nH]c2nc(N)nc(N)c2c1Sc1cccc2c1CCCC2 | 40 µM | – | –
COc1cc(CCCc2c[nH]c3nc(N)nc(N)c23)cc(OC)c1OC | 4.8 µM | – | –
Cc1cccc(C)c1Sc1[nH]c2nc(N)nc(N)c2c1C.Cl | – | – | Survival (Toxoplasma gondii [5]): 100%
Cc1cc(C)cc(Sc2[nH]c3nc(N)nc(N)c3c2C)c1 | – | – | IC50 (Dihydrofolate reductase [2]): 7.6 µM
Nc1nc(N)c2c(CSc3cccc(-c4ccccc4)c3)coc2n1 | 31 µM | 23 µM | –
COc1cc(Sc2[nH]c3nc(N)nc(N)c3c2C)cc(OC)c1OC | – | – | inhibition [7]: 12%; IC50 (Dihydrofolate reductase [2]): > 24.6 µM
COc1ccc(OC)c(NCc2nc3c(N)nc(N)nc3[nH]2)c1 | > 29 µM | – | –
Nc1nc(N)c2c(CNc3ccc4c(c3)C(O)c3ccccc3-4)coc2n1 (stereo unspecified) | > 13 µM | 63 µM | –
Nc1nc(N)c2c(CSc3ccc4c(c3)CCCC4)c[nH]c2n1 | 82.9 µM | 9.2 µM | –
CCn1c2ccccc2c2cc(NCc3coc4nc(N)nc(N)c34)ccc21 | 12.6 µM | 4.5 µM | –
Nc1nc(N)c2c(CSc3cccc4c3CCCC4)c[nH]c2n1 | 3 µM | 0.81 µM | –

SMILES | IC50 (Dihydrofolate reductase [3]) | IC50 [4] | other results
Nc1nc(N)c2c(CSc3ccc(Oc4ccccc4)cc3)coc2n1 | 65 µM | – | –
COc1ccc(OC)c(CCCc2c[nH]c3nc(N)nc(N)c23)c1 | 11.8 µM | – | –
Nc1nc(N)c2c(CSc3ccccc3-c3ccccc3)coc2n1 | 49 µM | 105 µM | –
Nc1nc(N)c2c(CNc3ccc4c(c3)Cc3ccccc3-4)coc2n1 | > 10 µM | – | –
Cc1[nH]c2nc(N)nc(N)c2c1Sc1ccccc1 | > 33 µM | 81 µM | –
COc1ccc(OC)c(Sc2c(C)[nH]c3nc(N)nc(N)c23)c1 | > 46 µM | 87 µM | –
Nc1nc(N)c2c(CNc3cccc4cc5ccccc5cc34)coc2n1 | > 51 µM | – | –
Nc1nc(N)c2c(CCCc3ccc4c(c3)CCCC4)c[nH]c2n1 | 1.09 µM | – | –
Nc1nc(N)c2c(CSc3ccccc3Oc3ccccc3)coc2n1 | 18 µM | 38 µM | –
COc1ccc(-c2nc3nc(N)nc(N)c3[nH]2)c([N+](=O)[O-])c1OC | > 25 µM | – | –
Nc1nc(N)c2c(CSc3cccc(Oc4ccccc4)c3)coc2n1 | 39 µM | 19 µM | –
Nc1nc(N)c2c(CCCc3ccc(OCc4ccccc4)cc3)c[nH]c2n1 | 0.66 µM | 1.6 µM | –
Cc1[nH]c2nc(N)nc(N)c2c1Sc1cccc(Cl)c1 | 64 µM | – | –
Cc1c(Sc2ccc3ccccc3c2)[nH]c2nc(N)nc(N)c12 | – | – | IC50 [1]: 1.6 µM; IC50 (Dihydrofolate reductase [2]): 8.1 µM
Cc1cccc(C)c1Sc1[nH]c2nc(N)nc(N)c2c1C [listing 2 of 2 here] | – | – | inhibition (Toxoplasma gondii [8]): Active; inhibition (Toxoplasma gondii [9]): Active
Nc1nc(N)c2c(CCCc3cc(Cl)ccc3Cl)c[nH]c2n1 | 4.8 µM | – | –
Cc1[nH]c2nc(N)nc(N)c2c1Sc1ccc(Cl)cc1Cl | 34.6 µM | 28.2 µM | –
